Assay results reported in ChEMBL document CHEMBL1121630, “Prostaglandin analogues possessing antinidatory effects. 1. Modification of the omega chain” (1980).

Species: Rattus norvegicus
Test: Antinidatory effect was measured in rat relative to that of prostaglandin F2 alpha.
Format: functional
In short: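 Mated Wistar female rats (9 weeks, 180–200 g); sperm in vaginal smear marked day 0. Analogues in 10% EtOH–0.4% Tween 80 in saline (1 mg/mL stock, diluted with saline), given sc twice daily on days 3–5 at three to eight doses, 5–20 rats per dose. Killed day 11; no implantation site = effective. ED50 by Litchfield-Wilcoxon, expressed relative to PGF2α.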

Compound	Activity
COC(=O)CCC/C=C\C[C@@H]1[C@@H](/C=C/[C@@H](O)C#COc2ccccc2)[C@H](O)C[C@@H]1O	<2
COC(=O)CCC/C=C\C[C@@H]1[C@@H](/C=C/[C@@H](O)CC(=O)c2ccc(Cl)cc2)[C@H](O)C[C@@H]1O	8
COC(=O)CCC/C=C\C[C@@H]1[C@@H](/C=C/[C@@H](O)C2C=Cc3ccccc32)[C@H](O)C[C@@H]1O (stereo partly specified)	<5
COC(=O)CCC/C=C\C[C@@H]1[C@@H](/C=C/[C@@H](O)c2ccccc2OC)[C@H](O)C[C@@H]1O	<2
COC(=O)CCC/C=C\C[C@@H]1[C@@H](/C=C/[C@@H](O)CC(=O)c2ccccc2)[C@H](O)C[C@@H]1O	40
COC(=O)CCC/C=C\C[C@@H]1[C@@H](/C=C/[C@@H](O)c2cc3ccccc3o2)[C@H](O)C[C@@H]1O	100
COC(=O)CCC/C=C\C[C@@H]1[C@@H](/C=C/[C@@H](O)c2cc3ccccc3s2)[C@H](O)C[C@@H]1O	40
COC(=O)CCC/C=C\C[C@@H]1[C@@H](/C=C/[C@@H](O)CC(=O)Oc2ccccc2)[C@H](O)C[C@@H]1O	<1
COC(=O)CCC/C=C\C[C@@H]1[C@@H](/C=C/[C@@H](O)C#Cc2cccc(Cl)c2)[C@H](O)C[C@@H]1O	40
COC(=O)CCC/C=C\C[C@@H]1[C@@H](/C=C/[C@@H](O)C#Cc2ccccc2)[C@H](O)C[C@@H]1O	40
COC(=O)CCC/C=C\C[C@@H]1[C@@H](/C=C/[C@@H](O)CSC2=CCCCC2)[C@H](O)C[C@@H]1O	10
COC(=O)CCC/C=C\C[C@@H]1[C@@H](/C=C/[C@@H](O)C2(Sc3ccccc3)CC2)[C@H](O)C[C@@H]1O	<2
COC(=O)CCC/C=C\C[C@@H]1[C@@H](/C=C/[C@@H](O)CC(=O)c2cccc(Cl)c2)[C@H](O)C[C@@H]1O	10
COC(=O)CCC/C=C\C[C@@H]1[C@@H](/C=C/[C@@H](O)C(Oc2ccccc2)C(=O)OC)[C@H](O)C[C@@H]1O (stereo partly specified)	<4
COC(=O)CCC/C=C\C[C@@H]1[C@@H](/C=C/[C@@H](O)C[Si](C)(C)c2ccccc2)[C@H](O)C[C@@H]1O	<1
COC(=O)CCC/C=C\C[C@@H]1[C@@H](/C=C/[C@@H](O)C#Cc2ccc(Cl)cc2)[C@H](O)C[C@@H]1O	1
